This is a sample that favours compounds with a hit; in the whole collection about 0.61% have one here.
CFTR F508del cor – CFTR F508del correction in bronchial cells | CFBE cells, YFP halide quenching; stimulated with forskolin plus potentiator P3; % fluorescence drop versus neutral controls | 350,000 compounds, 0.36% hits | activity (quench increase), % at 7.58 µM | AID 720511;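 active = mean added fluorescence quench of at least 8% versus neutral control, with both replicates also reaching 8%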;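 also: cells transiently co-express mutant CFTR-F508del with the halide-sensitive YFP; corrector assay measuring rescue of mutant channel to the surface after 24 h compound exposure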
E-selectin induc – E-selectin induction on HUVECs. P16581. HUVEC E-selectin immunofluorescence imaging; normalized: neutral wells 0, TNF-alpha wells 100. activation, % at 7.58 µM. 260,000 compounds, 0.37% hits;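 active = mean E-selectin-positive cell signal at least 10% of the positive control, reached in at least 60% of replicates, without over 20% cell loss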
Target sequence (P16581 whole entry, looked up): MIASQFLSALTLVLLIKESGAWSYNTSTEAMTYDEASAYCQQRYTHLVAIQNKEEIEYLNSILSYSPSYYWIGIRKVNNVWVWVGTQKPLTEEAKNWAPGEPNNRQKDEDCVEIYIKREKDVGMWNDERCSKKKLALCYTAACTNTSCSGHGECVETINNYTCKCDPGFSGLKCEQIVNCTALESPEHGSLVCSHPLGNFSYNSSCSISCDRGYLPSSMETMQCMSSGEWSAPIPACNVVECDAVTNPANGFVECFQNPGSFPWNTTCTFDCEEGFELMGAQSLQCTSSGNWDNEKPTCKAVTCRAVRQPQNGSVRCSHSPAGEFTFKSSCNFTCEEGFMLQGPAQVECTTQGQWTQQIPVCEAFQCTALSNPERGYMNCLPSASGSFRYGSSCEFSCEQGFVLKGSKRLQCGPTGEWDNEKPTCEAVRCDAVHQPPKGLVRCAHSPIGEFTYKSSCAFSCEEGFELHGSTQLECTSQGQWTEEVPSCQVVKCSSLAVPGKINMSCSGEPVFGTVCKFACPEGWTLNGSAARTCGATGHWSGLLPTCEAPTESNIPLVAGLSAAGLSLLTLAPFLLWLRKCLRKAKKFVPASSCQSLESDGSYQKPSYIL
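Assay system: HUVEC primary endothelial cells. Input: 3,000 HUVEC seeded per well. Doses: one compound dose added by pin transfer. Read-out basis: % PE-positive cells. Benchmarks: TNF-alpha high, DMSO low. Detection: immunofluorescence imaging. Buffer or medium: EGM-2, gelatin.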
Xi reactivation – X-chromosome reactivation activator. activation, % at 7.58 µM. 360,000 compounds, 0.055% hits. XiGFP mouse fibroblasts, % GFP-positive cells imaging, 3 d; cells co-treated with 5-aza-dC sensitizer; scaled so ellipticine positive control = 100%. AID 743238;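 active = mean normalized replicate activation at least 10% and every replicate at or above 10%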;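 also: 0% = median of on-plate neutral control wells and 100% = ellipticine 6 µM median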
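Schedule: 3 d treatment, 15 min room-temperature fixation; system: 68-5-11 XiGFP fibroblast line; buffer or medium: DMEM plus 5-aza-dC sensitizer; control set: ellipticine 6 µM positive control; compound: one concentration, pinned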
* = called active by the depositor; ? = inconclusive; . = no result given.

SMILES	CFTR F508del cor	E-selectin induc	Xi reactivation
C[C@H](CO)N1C[C@H](C)[C@H](CN(C)C(=O)CN(C)C)Oc2cc(-c3ccc(C#N)cc3)ccc2S1(=O)=O	-2	-1	0
O=C(c1ccc(F)cc1)N1CC[C@@H]2[C@H]1c1cc(C3=CCCCC3)ccc1N[C@@H]2CO	0	1	0
O=C(C1CCCCC1)N1CC[C@@H]2[C@H]1c1cc(C#Cc3ccc(F)cc3)ccc1N[C@@H]2CO	0	0	0
Cc1ccc(S(=O)(=O)N2CCOCC2)cc1NC(=O)CSc1ccccn1	-1	2	0
CC(C)C[C@H]1CN([C@@H](CC(C)C)CN2CCCC2CN2C(=S)NC[C@@H]2Cc2ccc(O)cc2)C(=S)N1CCc1ccccc1 (some centres undefined)	-1	13	0
CO[C@H]1CN(C)C(=O)c2ccc(NC(C)=O)cc2OC[C@@H](C)N(Cc2cccnc2)C[C@H]1C	0	0	0
CN(C)CCCN1C(=O)c2cccc3c(Br)ccc(c23)C1=O	3	.	0
Cc1ccc2cc(CN(CC3CCCO3)C(=S)Nc3ccccc3)c(=O)[nH]c2c1C (centres undefined)	12*	0	0
CCN(CC)c1ccc(/C=N/NC(=O)Cc2ccc(OC)c(OC)c2)cc1	1	36*	0
C[C@H](CO)N1C[C@H](C)[C@H](CN(C)Cc2ccc3c(c2)OCO3)Oc2ccc(NC(=O)Cn3cnnn3)cc2C1=O	-1	39*	0
CCOc1ccc2c(c1)sc(N)[n+]2Cc1cc(C)cc2cccnc12	?	2	1
CSc1nc2c(cnn2-c2ccc(C)c(C)c2)c(=O)[nH]1	3	48*	0
COc1ccc(S(=O)(=O)Nc2cccc3c2O[C@@H](CN(C)C(=O)Nc2c(C)noc2C)[C@@H](C)CN([C@@H](C)CO)C3=O)cc1	0	-7	0
CO[C@H]1CN(C)C(=O)c2ccc(NC(=O)c3nc4ccccc4s3)cc2OC[C@H](C)N(Cc2cncnc2)C[C@@H]1C	0	0	0
Cc1ccc(OCCC(=O)NNC(=O)c2ccc(Br)cc2)cc1	8.6*	-1	0
C[C@@H]1CN([C@H](C)CO)C(=O)Cc2cc(NC(=O)Cc3cn(C)c4ccccc34)ccc2O[C@H]1CN(C)Cc1ccc2c(c1)OCO2	-1	.	-1
Cc1ccc(NC(=O)c2cc(C)nc3ccccc23)cc1	-2	.	0
C[C@H]1CN([C@@H](C)CO)C(=O)Cc2cc(NC(=O)Nc3cccc4ccccc34)ccc2O[C@H]1CN(C)CC1CCCCC1	-2	0	0
COc1ccc(S(=O)(=O)Nc2ccc3c(c2)C(=O)N([C@@H](C)CO)C[C@@H](C)[C@@H](CN(C)C(=O)Nc2cccc4ccccc24)O3)cc1	-2	53*	0
CCOC(=O)c1oc2ccccc2c1NC(=O)c1ccco1	5	-1	1
COc1ccccc1N=C1NC(=O)/C(=C/c2ccc(N(C)C)cc2)S1	15*	.	0
O=C(O)COc1ccccc1/C=N/NC(=O)c1cc(-c2ccccc2)nc2ccccc12	3	.	0
COc1ccc(CN(C)C[C@@H]2Oc3ccc(NC(=O)Nc4ccc(F)cc4)cc3CC(=O)N([C@H](C)CO)C[C@@H]2C)cc1	-1	76*	0
Cc1noc(C)c1NC(=O)Nc1ccc2c(c1)CC(=O)N([C@@H](C)CO)C[C@@H](C)[C@@H](CN(C)C)O2	0	-5	-1
CCCCNC(=O)CSc1nc2ccc(C)cc2[nH]1	17*	19	0
SMILES	CFTR F508del cor	E-selectin induc	Xi reactivation
Cc1cnc(NC(=O)CCc2ccccc2)s1	8.9*	.	0
C[C@H](NC(=O)C[C@@H]1C[C@H]2c3cc(NC(=O)CC4CC4)ccc3O[C@H]2[C@@H](CO)O1)c1ccccc1	1	-1	0
CNC(=O)C[C@@H]1CC[C@@H]2[C@H](COc3ccc(NC(=O)c4cscn4)cc3C(=O)N2C)O1	-1	0	0
CC(C)C#Cc1cnc2c(c1)C(=O)N([C@@H](C)CO)C[C@H](C)[C@H](CN(C)Cc1cccc(F)c1)O2	-3	0	1
Cc1cccc(C=Nc2ccc3c4c(cccc24)CC3)c1O	.	.	0
Cc1ccc(S(=O)(=O)N(C)C[C@@H]2Oc3ccc(NC(=O)Cc4cn(C)c5ccccc45)cc3CC(=O)N([C@H](C)CO)C[C@H]2C)cc1	1	0	0
C[C@@H]1CN([C@H](C)CO)S(=O)(=O)c2ccc(-c3ccc(F)cc3)cc2O[C@H]1CN(C)C(=O)Nc1ccc(F)cc1	0	0	0
CCNC(=O)C1(C)CCN(C(=O)c2cc(F)ccc2C)C1 (centres undefined)	16*	.	0

Compound activity from PubChem.
